In ChEMBL document CHEMBL2086268, “Synthesis, radiolabeling and initial in vivo evaluation of [(11)C]KSM-01 for imaging PPAR-α receptors” (Bioorg Med Chem Lett, 2012):

What was measured:
Details in all cases: in vivo, 1 h; call rule not given here
Heart = experiment: Drug uptake in heart of MHC-PPARalpha overexpressing transgenic mouse at 170 uCi, iv after 60 mins by microPET imaging analysis; type: ADME, organism-based
How it was run: (§1)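 Dynamic microPET scan over 0–60 min after intravenous injection of the 11C-labelled tracer. Transgenic mice had cardiac-ventricle PPAR-α protein about 15-fold above wild-type littermates. Data were analysed as standard uptake values (SUV).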

Muscle tissue [1] = experiment: Drug uptake in wild type mouse muscle at 170 uCi, iv after 60 mins by post-PET gamma counting analysis; type: ADME, organism-based
How it was run: (§2)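 Biodistribution done after PET: tissues were collected after the 0–60 min dynamic scan following intravenous injection of the 11C-labelled tracer. Transgenic mice with about 15-fold ventricular PPAR-α overexpression were used alongside wild-type littermate controls. Uptake was expressed as %ID/g.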

Muscle tissue [2] = experiment: Drug uptake in muscle of MHC-PPARalpha overexpressing transgenic mouse at 170 uCi, iv after 60 mins by post-PET gamma counting analysis; type: ADME, organism-based; how it was run: as §2
[3] = Drug uptake in cardiac tissue of MHC-PPARalpha overexpressing transgenic mouse at 170 uCi, iv after 60 mins by post-PET gamma counting analysis; type: ADME, organism-based, Heart; how it was run: as §2
Kidney [4] = experiment: Drug uptake in wild type mouse kidney at 170 uCi, iv after 60 mins by post-PET gamma counting analysis; type: ADME, organism-based; how it was run: as §2
Blood [5] = experiment: Drug uptake in blood of MHC-PPARalpha overexpressing transgenic mouse at 170 uCi, iv after 60 mins by post-PET gamma counting analysis; type: ADME, organism-based; how it was run: as §2
Liver [6] = experiment: Drug uptake in liver of MHC-PPARalpha overexpressing transgenic mouse at 170 uCi, iv after 60 mins by microPET imaging analysis; type: ADME, organism-based; how it was run: as §1
Liver [7] = experiment: Drug uptake in wild type mouse liver at 170 uCi, iv after 60 mins by post-PET gamma counting analysis; type: ADME, organism-based; how it was run: as §2
Lung [8] = experiment: Drug uptake in wild type mouse lungs at 170 uCi, iv after 60 mins by post-PET gamma counting analysis; type: ADME, organism-based; how it was run: as §2
Liver [9] = experiment: Drug uptake in liver of MHC-PPARalpha overexpressing transgenic mouse at 170 uCi, iv after 60 mins by post-PET gamma counting analysis; type: ADME, organism-based; how it was run: as §2
Spleen [10] = experiment: Drug uptake in spleen of MHC-PPARalpha overexpressing transgenic mouse at 170 uCi, iv after 60 mins by post-PET gamma counting analysis; type: ADME, organism-based; how it was run: as §2
Kidney [11] = experiment: Drug uptake in kidney of MHC-PPARalpha overexpressing transgenic mouse at 170 uCi, iv after 60 mins by post-PET gamma counting analysis; type: ADME, organism-based; how it was run: as §2
Spleen [12] = experiment: Drug uptake in wild type mouse spleen at 170 uCi, iv after 60 mins by post-PET gamma counting analysis; type: ADME, organism-based; how it was run: as §2
[13] = Drug uptake in wild type mouse cardiac tissue at 170 uCi, iv after 60 mins by post-PET gamma counting analysis; type: ADME, organism-based, Heart; how it was run: as §2
Blood [14] = experiment: Drug uptake in wild type mouse blood at 170 uCi, iv after 60 mins by post-PET gamma counting analysis; type: ADME, organism-based; how it was run: as §2
Mus musculus = experiment: Drug uptake in MHC-PPARalpha overexpressing transgenic mouse at 170 uCi, iv after 60 mins by microPET imaging analysis relative to wild type control; type: ADME, organism-based
How it was run: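 Transgenic mice overexpressing PPAR-α in heart (ventricular PPAR-α protein about 15-fold above wild-type) and wild-type littermate controls. Dynamic microPET imaging over 0–60 min after intravenous injection of the carbon-11-labelled radiotracer. Radiochemical purity >98%. Cardiac accumulation was quantified as standard uptake values (SUV) and compared with wild-type animals.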

Lung [15] = experiment: Drug uptake in lungs of MHC-PPARalpha overexpressing transgenic mouse at 170 uCi, iv after 60 mins by post-PET gamma counting analysis; type: ADME, organism-based; how it was run: as §2

SMILES: CC(C)(Sc1ccc(CCN(CCCCC2CCCCC2)C(=O)Nc2ccc(O[11CH3])cc2)cc1)C(=O)O
- Drug uptake (Heart): Active
- Drug uptake (Muscle tissue [1]): 0.35 % ID/g
- Drug uptake (Muscle tissue [2]): 0.36 % ID/g
- Drug uptake [3]: 1.09 % ID/g
- Drug uptake (Kidney [4]): 2.01 % ID/g
- Drug uptake (Blood [5]): 0.42 % ID/g
- Drug uptake (Liver [6]): Active
- Drug uptake (Liver [7]): 60.69 % ID/g
- Drug uptake (Lung [8]): 2.11 % ID/g
- Drug uptake (Liver [9]): 55.3 % ID/g
- Drug uptake (Spleen [10]): 1.33 % ID/g
- Drug uptake (Kidney [11]): 2.58 % ID/g
- Drug uptake (Spleen [12]): 1.55 % ID/g
- Drug uptake [13]: 0.479 % ID/g
- Drug uptake (Blood [14]): 0.42 % ID/g
- fold change (FC) (Mus musculus): 2
- Drug uptake (Lung [15]): 2.65 % ID/g
